# Source: PubChem
# In the library only some 2% were active in any assay of this set; here they are far more common.
# CASP6 VEID inh: inhibitors of human caspase-6 | P55212 | purified caspase-6, Z-VEID-R110 cleavage fluorescence | inhibition, % at 12.5 µM | actives 0.53% (n = 350,000);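 active = mean inhibition across replicates at least about 35%, with every replicate also reaching that limit, limit read from the data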;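 also: 0% = median of neutral control wells and 100% = no fluorescence left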
# Target sequence (P55212 24-179 limits assumed): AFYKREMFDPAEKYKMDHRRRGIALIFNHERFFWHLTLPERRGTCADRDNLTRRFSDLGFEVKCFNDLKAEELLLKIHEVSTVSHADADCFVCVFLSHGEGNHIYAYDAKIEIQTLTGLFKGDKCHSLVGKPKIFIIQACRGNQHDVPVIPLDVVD
# Target sequence (P55212 194-293 limits assumed): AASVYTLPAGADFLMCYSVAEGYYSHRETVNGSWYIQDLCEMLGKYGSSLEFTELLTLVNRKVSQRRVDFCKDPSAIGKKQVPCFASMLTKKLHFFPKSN
# CaV13 ICDI inh: Primary screen for inhibitors of IQ motif and Ca2+-dependent inactivation inhibitor domain binding in CACNA1D, Förster resonance energy transfer in living cells, …; HEK cells, CFP/YFP FRET ICDI-IQ, plate reader, 10 min; percent FRET-ratio fall versus neutral wells; inhibition, % at 12.3 µM; actives 0.098% (n = 340,000);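 active = mean replicate inhibition of at least 30% and at least 1% of replicates passing that level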;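 also: 0% = median of the neutral control wells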
# Xi reactivation: X-chromosome reactivation activator. actives 0.055% (n = 360,000). AID 743238. activation, % at 7.58 µM. XiGFP mouse fibroblasts, % GFP-positive cells imaging, 3 d; cells co-treated with 5-aza-dC sensitizer; scaled so ellipticine positive control = 100%;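 active = mean normalized replicate activation at least 10% and every replicate at or above 10%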;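 also: 0% = median of on-plate neutral control wells and 100% = ellipticine 6 µM median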
#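 Assay system: SV40-immortalized XiGFP fibroblast cells, line 68-5-11; buffer or medium: DMEM plus 5-aza-dC sensitizer; compound: one concentration, pinned; timing: compounds 3 days, fix/stain 15 min at room temperature; benchmarks: positive control ellipticine, 6 µM final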
# DENV2 CPE: inhibitors of DENV2 cytopathic effect; DENV2-infected cells, cytopathic effect rescue, plate reader; CPE inhibition, % at 9.99 µM; actives 1.7% (n = 350,000); in the data active = CPE inhibition above about 20%, passing the limit was not always enough; tested in BHK-21 cells;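 also: 0% = median of neutral control wells and 100% = median of positive control wells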
# FN deposit inh: fibronectin deposition inhibition; AH1F fibroblasts, Alexa488-fibronectin deposition fluorescence, overnight; inhibition, % at 12.6 µM; actives 0.086% (n = 350,000);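 active = mean inhibition across replicates of 30% or more, regardless of how many single replicates reach that level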;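 also: positive control wells lacked labelled fibronectin entirely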
#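 Material: AH1F fibroblast monolayer depositing Alexa488-labelled fibronectin into matrix / Amount: 10000 AH1F cells per well / Signal: fluorescence 485/525 nm / Medium: DMEM, 2% serum / Compound: single dose, pinned / Incubation: 1 h cell adhesion before compound, then overnight fibronectin incubation / Reagent: Alexa488-FN, 24 nM final / Read-out: inhibition of fibronectin deposition signal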
# * marks the source's active call; other numbers are inactive results; u = inconclusive; x = no result given; ! = a repeat was not active.
SMILES,CASP6 VEID inh,CaV13 ICDI inh,Xi reactivation,DENV2 CPE,FN deposit inh
COc1ccc(OC(=O)N(C)C[C@H]2OCc3ccccc3-c3c(n(C)c4ccccc34)C(=O)N([C@@H](C)CO)C[C@@H]2C)cc1,-2,x,0,10,-10
Cc1cccc(OCCn2cccc2/C=C2/C(=O)NC(=O)N(Cc3ccco3)C2=O)c1,44*,-6,0,3,19
CC(=O)OC(C)(C)/C=C/C(=O)C(C)(O)C1C(O)CC2(C)C3CC=C4C(CC(O)C(=O)C4(C)C)C3(C)C(=O)CC12C (stereo not drawn),0,-2,2,10,30*
O=C(c1cccc2ccccc12)C1CCCN(Cc2ccon2)C1 (stereo not drawn),-1,-5,27*,2,10
NCCc1c[nH]c2ccccc12,-2,x,x,63*,x
CN1[C@@H]2CN(CC3CC3)C[C@H]1C2c1ccc(Br)cc1 (stereo partly drawn),x,x,0,x,7
C=CCN1[C@@H]2CN(S(C)(=O)=O)C[C@H]1C2c1ccccc1 (stereo partly drawn),x,x,0,x,4
CN(C)c1ccc(/C=C2/C(=O)NC(=O)N(Cc3ccco3)C2=O)cc1,81*,-4,0,3,-2
C/C=C/c1ccc(C2[C@@H]3CN(Cc4cccc(F)c4)C[C@H]2N3)cc1 (stereo partly drawn),0,x,0,u,-3
COc1ccc2c3c1OC1C(=O)CC[C@@]4(O)[C@@H](C2)N(CC2CC2)CC[C@]314 (stereo partly drawn),3,x,x,11,x
NC(N)=N/N=C/c1cn(-c2ccccc2)nc1-c1cccs1,2,-4,0,-2,35*
Cc1cc(Cl)ccc1C(=O)C1CCCN(Cc2ccon2)C1 (stereo not drawn),0,-7,0,5,x
CCN1[C@@H]2c3ccc(-c4ccc(OC)cc4)c(=O)n3C[C@H]1[C@H](CO)[C@H]2C(=O)OC,0,x,0,1,x
CCC(c1ccc(C)cc1)N1C(=O)C2C3CCC(O3)C2C1=O (stereo not drawn),0,-5,0,25*,5
O=C1NC(=O)N(c2ccc3c(c2)OCO3)C(=O)/C1=C\c1ccc(-c2ccccc2C(=O)O)o1,43*,-15,0,-6,1
COc1cccc(-c2ccc([C@@H]3[C@H]4CN(C(=O)Cc5ccncc5)CCCCN4[C@H]3CO)cc2)c1,x,x,0,-12,8
COc1ccc(C#Cc2ccc([C@H]3[C@H]4CN(C(=O)Cc5cccnc5)CCCCN4[C@H]3CO)cc2)cc1,3,x,0,5,x
O=C(c1ccc(CNS(=O)(=O)c2ccc(Br)cc2)cc1)N1CCC2(CC1)OCCO2,-1,-5,0,37*,-4
CC(C)N1C(=O)/C(=C/C=C/c2ccco2)C(=O)N(Cc2ccco2)C1=O,x,-6,x,x,-3
NCCc1ccccc1,-1,x,x,43*,x
Cc1ccc2c(c1N)C(=O)c1ccccc1C2=O,5,x,x,31*,x
O=C(Cc1ccccn1)N1CC2(C1)[C@@H](c1ccccc1)[C@@H](CO)N2Cc1ccccn1,0,x,0,-5,x
N#CC1=C(N)Oc2cc(O)ccc2C1c1ccc2c(c1)OCO2 (stereo not drawn),-1,144*,0,7,1
O=C1NC(=O)N(Cc2ccco2)C(=O)/C1=C\c1cccn1CCOc1ccc(Cl)cc1,68*,1,0,-6,-12
COc1ccccc1/C=C1\C(=O)NC(=S)N(c2ccccc2)C1=O,x,-19,0,-2,-1
SMILES,CASP6 VEID inh,CaV13 ICDI inh,Xi reactivation,DENV2 CPE,FN deposit inh
O=C1CNC[C@@H]2[C@@H](c3ccc(Br)cc3)[C@H](CO)N12,0,x,0,-7,3
O=C1NC(=O)N(c2ccc3c(c2)OCO3)C(=O)/C1=C/c1ccc(N2CCCCC2)o1,x,-6,x,x,x
Cc1ccc(/C=C2\C(=O)NC(=O)N(CC3CCCO3)C2=O)s1 (stereo not drawn),21,3,0,30*,9
O=C(Cc1ccccc1)N1CC2(C1)[C@H](c1ccccc1)[C@H](CO)N2Cc1cccc(Cl)c1,0,x,0,4,-4
COc1ccc(C#Cc2ccc([C@H]3[C@@H](CO)N4CCCCN(C(=O)Cc5ccccc5)C[C@H]34)cc2)cc1,-2,x,0,-24,6
Clc1ccc([C@H]2CC3CCC2N3)cn1 (stereo partly drawn),1,x,x,49*!,x
CCCNC(=O)[C@H]1[C@H](CO)[C@H]2Cn3c(cccc3=O)[C@H]2N1C,1,x,2,-4,x
O=C1NC(=O)N(c2cccc(Cl)c2)C(=O)/C1=C\c1ccc(Sc2nc3ccccc3[nH]2)o1,70*,-19,0,3,-11
O=C1CC[C@@]2(O)[C@H]3Cc4ccc(O)c5c4[C@@]2(CCN3CC2CC2)C1O5 (stereo partly drawn),0,x,x,28*!,x
Cn1c(=O)[nH]c2nncnc2c1=O,43*,-6,0,-3,2
COC(=O)[C@H]1[C@H](CO)[C@H]2Cn3c(ccc(-c4cccnc4)c3=O)[C@@H]1N2CCc1ccccc1,2,x,0,-12,x
OC1CN2CCCC(O)C2C1O (stereo not drawn),0,x,x,55*,x
COC(=O)[C@@H]1[C@@H](CO)[C@@H]2Cn3c(ccc(C4=CCCCC4)c3=O)[C@H]1N2CC1CCCC1,-2,x,1,3,x
CC(=O)N1[C@@H]2c3ccc(-c4cccc(C(=O)N(C)C)c4)c(=O)n3C[C@H]1[C@H](CO)[C@H]2C(=O)O,0,x,0,-4,x
COC(=O)[C@@H]1[C@@H](CO)[C@@H]2Cn3c(ccc(C4=CCCC4)c3=O)[C@H]1N2Cc1ccccn1,-1,x,0,118*,x
NS(=O)(=O)c1nc[nH]c1[N+](=O)[O-],4,-3,1,29*,6
OC[C@@H]1Nc2ccc(C#Cc3cccnc3)cc2[C@H]2NCC[C@@H]12,x,x,0,x,-4
O=C1NC(=O)[C@]2(Cc3ccccc3N3CCN(c4ccccc4)CC32)C(=O)N1c1ccccc1 (stereo partly drawn),x,-5,x,x,31*
CCN(CC)c1ccccc1,1,x,x,129*,x
O=C(Cc1ccccc1)N1C[C@H]2[C@@H](c3ccccc31)[C@@H](CO)N2Cc1ccccc1,x,x,0,12,x
CCCN1[C@@H]2c3ccc(-c4ccccc4)c(=O)n3C[C@H]1[C@H](CO)[C@H]2C(=O)OC,2,x,0,11,x
O[C@H]1[C@H](O)[C@@H](O)CN2CC[C@H](O)[C@H]12,2,-4,0,-8,-5
Nc1ccc(CC2=NCCN2)cc1,-93,-6,0,38*,x
